Experiments:
HepG2 [1] = test: Cytotoxicity against human HepG2 cells by MTS assay; type: functional, cell-based
Method in brief: (§1)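 Cells kept in DMEM high glucose with 10% FBS and 2 mM L-glutamine, 37 °C, 5% CO2, and seeded at 1 × 10⁴ cells/well. After 24 h, switched to serum-free DMEM-F12 with albumin, transferrin and insulin, with or without compound. Incubated 3 days at 37 °C in triplicate to quintuplicate wells. MTS added for 2–2.5 h and read at 490 nm. Viability given as % of media-only control. IC50 from Boltzmann nonlinear regression.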

MCF7 [2] = test: Cytotoxicity against human MCF7 cells assessed as cell viability at 25 uM by MTS assay; type: functional; conditions: read-out: Activity; method in brief: as §1
Nucleic Acid [3] = test: Displacement of ethidium bromide from herring sperm DNA assessed as remaining ethidium bromide at 20 uM by FID assay; type: nucleic-acid assay; conditions: Clupeidae
Nucleic Acid [4] = test: Displacement of ethidium bromide from herring sperm DNA assessed as compound concentration required to 50% fluorescence loss of EtBr by FID assay; type: nucleic-acid assay; conditions: Clupeidae
Method in brief: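 Multiple-point FID in the same system: 0.2 µL aliquots of 10 mM DMSO stock added stepwise, fluorescence read after each addition, until 50% loss of EtBr fluorescence. Apparent binding constant K_Ligand = K_EtBr × [EtBr]/[Ligand]50%.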

MCF7 [5] = test: Cytotoxicity against human MCF7 cells by MTS assay; type: functional, cell-based; method in brief: as §1
HepG2 [6] = test: Cytotoxicity against human HepG2 cells assessed as cell viability at 25 uM by MTS assay; type: functional; conditions: read-out: Activity; method in brief: as §1
Nucleic Acid [7] = test: Displacement of ethidium bromide from herring sperm DNA assessed as remaining ethidium bromide at 50 uM by FID assay; type: nucleic-acid assay; conditions: Clupeidae
Method in brief: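 Single-point FID. Read EtBr (5 µM) in BPE buffer (pH 7.0), exc 520 nm, em 540–700 nm, then read again with sheared herring sperm DNA added; the intensity difference is 100%. Compound added from 10 mM DMSO stock to a final 50 µM, equilibrated ~3 min, rescanned until steady. % EtBr remaining is the mean of triplicates.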

HT-29 [8] = test: Cytotoxicity against human HT-29 cells by MTS assay; type: functional, cell-based; method in brief: as §1
HT-29 [9] = test: Cytotoxicity against human HT-29 cells assessed as cell viability at 25 uM by MTS assay; type: functional; conditions: read-out: Activity; method in brief: as §1
Nucleic Acid [10] = test: Displacement of ethidium bromide from herring sperm DNA assessed as remaining ethidium bromide at 100 uM by FID assay; type: nucleic-acid assay; conditions: Clupeidae
HepG2 [11] = test: Cytotoxicity against human HepG2 cells assessed as cell viability at 100 uM by MTS assay; type: functional; conditions: read-out: Activity
MCF7 [12] = test: Cytotoxicity against human MCF7 cells assessed as cell viability at 100 uM by MTS assay; type: functional; conditions: read-out: Activity
HT-29 [13] = test: Cytotoxicity against human HT-29 cells assessed as cell viability at 100 uM by MTS assay; type: functional; conditions: read-out: Activity

Activity (Nucleic Acid [3])	Activity (Nucleic Acid [4])	Activity (Nucleic Acid [7])	Activity (Nucleic Acid [10])	SMILES	IC50 (HepG2 [1])	viability at 25 µM (MCF7 [2])	IC50 (MCF7 [5])	viability at 25 µM (HepG2 [6])	IC50 (HT-29 [8])	viability at 25 µM (HT-29 [9])	viability at 100 µM (HepG2 [11])	viability at 100 µM (MCF7 [12])	viability at 100 µM (HT-29 [13])
> 100%	55 µM	19.8%	–	Cc1ccc(S(=O)(=O)n2c(-c3ccccc3)c(C#CCO[C@@H]3CC[C@H](N)[C@H](C)O3)c3ccccc32)cc1	5 µM	< 1%	5.3 µM	< 1%	5.3 µM	< 1%	–	–	–
–	–	–	–	CC(=O)O[C@@H]1CC[C@H](OCC#Cc2c(-c3ccccc3)oc3ccccc23)O[C@H]1C	19.2 µM	24%	–	5%	11.8 µM	8%	–	–	–
–	–	96.7%	–	C[C@@H]1O[C@@H](OCC#Cc2c(-c3ccccc3)oc3ccccc23)CC[C@H]1O	15.3 µM	38%	–	< 1%	13.1 µM	3%	–	–	–
–	45 µM	26.6%	–	C[C@@H]1O[C@H](OCC#Cc2c(-c3ccccc3)sc3ccccc23)CC[C@@H]1N	4.9 µM	< 1%	7.7 µM	< 1%	4.6 µM	< 1%	–	–	–
–	–	79.9%	79.9%	C[C@@H]1O[C@@H](OCC#Cc2c(-c3ccccc3)sc3ccccc23)CC[C@@H]1N	–	–	–	–	–	–	–	–	–
–	–	–	–	CC(=O)O[C@@H]1CC[C@H](OCCCc2c(-c3ccccc3)sc3ccccc23)O[C@H]1C	–	47%	–	72%	10.2 µM	9%	–	–	–
–	–	68.5%	68.5%	C[C@@H]1O[C@@H](OCC#Cc2c(-c3ccccc3)oc3ccccc23)CC[C@@H]1N	–	–	–	–	–	–	–	–	–
–	–	103%	–	C[C@@H]1O[C@H](OCC#Cc2c(-c3ccccc3)oc3ccccc23)CC[C@H]1O	22.3 µM	29%	–	6%	12.4 µM	7%	–	–	–
–	–	–	–	C[C@@H]1O[C@@H](OCCCc2c(-c3ccccc3)sc3ccccc23)CC[C@H]1O	–	68%	–	84%	15.3 µM	19%	–	–	–
–	–	109%	–	Cc1ccc(S(=O)(=O)n2c(-c3ccccc3)c(C#CCO[C@@H]3CC[C@@H](O)[C@H](C)O3)c3ccccc32)cc1	18.6 µM	33%	–	5%	–	24%	–	–	–
–	–	–	–	CC(=O)O[C@@H]1CC[C@H](OCCCc2c(-c3ccccc3)oc3ccccc23)O[C@H]1C	–	53%	–	42%	17.8 µM	19%	–	–	–
–	–	103%	–	C[C@@H]1O[C@@H](OCC#Cc2c(-c3ccccc3)sc3ccccc23)CC[C@H]1O	16.4 µM	51%	–	25%	11.1 µM	6%	–	–	–
–	–	99.9%	–	C[C@@H]1O[C@H](OCC#Cc2c(-c3ccccc3)sc3ccccc23)CC[C@H]1O	13.6 µM	23%	–	7%	12.8 µM	2%	–	–	–
–	–	–	–	C[C@@H]1O[C@@H](OCCCc2c(-c3ccccc3)oc3ccccc23)CC[C@H]1O	–	65%	–	62%	16.9 µM	25%	–	–	–
> 100%	55 µM	26.9%	–	C[C@@H]1O[C@H](OCC#Cc2c(-c3ccccc3)oc3ccccc23)CC[C@@H]1N	6.7 µM	< 1%	8.3 µM	< 1%	5.4 µM	< 1%	–	–	–
–	–	–	–	C[C@@H]1O[C@@H](OCC#Cc2c(-c3ccccc3)sc3ccccc23)CC[C@@H]1OC(=O)c1ccccc1	–	100%	–	99%	–	81%	–	–	–
–	–	–	–	C[C@@H]1O[C@@H](OCC#Cc2c(-c3ccccc3)sc3ccccc23)CC[C@H]1N	4.7 µM	< 1%	6.6 µM	< 1%	5.3 µM	< 1%	–	–	–
–	–	–	–	OCCCc1c(-c2ccccc2)oc2ccccc12	–	94%	–	91%	–	76%	< 1%	16%	< 1%
–	–	–	–	CC(=O)O[C@@H]1CC[C@@H](OCC#Cc2c(-c3ccccc3)oc3ccccc23)O[C@H]1C	20.9 µM	78%	–	15%	10.7 µM	9%	–	–	–
–	–	–	–	C[C@@H]1O[C@@H](OCC#Cc2c(-c3ccccc3)sc3ccccc23)CC[C@H]1OC=O	17.4 µM	37%	–	< 1%	7.7 µM	–	–	–	–
–	–	–	51.9%	C[C@@H]1O[C@@H](OCCCc2c(-c3ccccc3)sc3ccccc23)CC[C@@H]1N	7.5 µM	< 1%	11.8 µM	< 1%	8.2 µM	< 1%	–	–	–
–	–	–	43.5%	C[C@@H]1O[C@@H](OCCCc2c(-c3ccccc3)oc3ccccc23)CC[C@@H]1N	7.7 µM	< 1%	13.8 µM	< 1%	6.9 µM	< 1%	–	–	–
–	–	–	–	CC(=O)O[C@@H]1CC[C@H](OCC#Cc2c(-c3ccccc3)sc3ccccc23)O[C@H]1C	12.3 µM	27%	–	< 1%	7.2 µM	< 1%	–	–	–
–	–	–	–	C[C@@H]1O[C@@H](OCC#Cc2c(-c3ccccc3)sc3ccccc23)CC[C@@H]1OC=O	19.8 µM	59%	–	17%	12.6 µM	2%	–	–	–
–	–	–	–	C[C@@H]1O[C@@H](OCC#Cc2c(-c3ccccc3)sc3ccccc23)CC[C@@H]1O	15.6 µM	56%	–	10%	13.4 µM	10%	–	–	–
–	–	111%	–	Cc1ccc(S(=O)(=O)n2c(-c3ccccc3)c(C#CCO[C@H]3CC[C@@H](O)[C@H](C)O3)c3ccccc32)cc1	–	40%	–	27%	–	54%	–	–	–
–	–	–	–	OCCCc1c(-c2ccccc2)sc2ccccc12	–	79%	–	87%	16.3 µM	< 1%	< 1%	< 1%	< 1%
–	–	38.6%	–	Cc1ccc(S(=O)(=O)n2c(-c3ccccc3)c(C#CCO[C@H]3CC[C@H](N)[C@H](C)O3)c3ccccc32)cc1	–	–	–	–	–	–	–	–	–
–	–	–	–	CC(=O)O[C@@H]1CC[C@@H](OCC#Cc2c(-c3ccccc3)sc3ccccc23)O[C@H]1C	15.7 µM	40%	–	8%	10 µM	< 1%	–	–	–
